Converted amounts (≈) assume the structure as drawn. The source made the active and inactive calls. The calls are words filed in the database; no cut-off is given here. Where a SMILES comes first, the peptide text is derived from it.
What was measured:
Acinetobacter baumannii = experiment: Antibacterial activity against clinical isolate Acinetobacter baumannii by microdilution method; format: functional
In short: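 A. baumannii clinical isolate subcultured at least twice on sheep blood agar, 24 h incubation before testing; saline suspension adjusted to 0.5 McFarland. Broth microdilution MIC in Mueller–Hinton broth per CLSI; gentamicin as control antibiotic.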

Enterococcus faecalis [1] = experiment: Antibacterial activity against clinical isolate Enterococcus faecalis by microdilution method; format: functional
In short: (§1)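 Strains subcultured at least twice on sheep blood agar and incubated 24 h before testing; inoculum made by direct suspension in saline to 0.5 McFarland turbidity. MIC determined by broth microdilution in Mueller–Hinton broth following CLSI guidelines; gentamicin run as control antibiotic.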

Escherichia coli [2] = experiment: Antibacterial activity against clinical isolate Escherichia coli by microdilution method; format: functional; in short: as §1
Streptococcus pyogenes = experiment: Antibacterial activity against clinical isolate Streptococcus pyogenes by microdilution method; format: functional
In short: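 S. pyogenes isolate subcultured twice on sheep blood agar, incubated 24 h, suspended in saline to 0.5 McFarland. MIC by CLSI broth microdilution in Mueller–Hinton broth supplemented with 5% lysed horse blood; gentamicin control.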

Pseudomonas aeruginosa [3] = experiment: Antibacterial activity against Pseudomonas aeruginosa ATCC 27853 by microdilution method; format: functional; in short: as §1
Klebsiella pneumoniae = experiment: Antibacterial activity against clinical isolate Klebsiella pneumoniae by microdilution method; format: functional; in short: as §1
Enterococcus faecalis [4] = experiment: Antibacterial activity against Enterococcus faecalis ATCC 29212 by microdilution method; format: functional; in short: as §1
Pseudomonas aeruginosa [5] = experiment: Antibacterial activity against clinical isolate Pseudomonas aeruginosa by microdilution method; format: functional; in short: as §1
Escherichia coli [6] = experiment: Antibacterial activity against Escherichia coli ATCC 25922 by microdilution method; format: functional; in short: as §1
Staphylococcus aureus [7] = experiment: Antibacterial activity against clinical isolate Staphylococcus aureus by microdilution method; format: functional; in short: as §1
Staphylococcus aureus [8] = experiment: Antibacterial activity against Staphylococcus aureus ATCC 29213 by microdilution method; format: functional; in short: as §1
HeLa S3 = experiment: Cytotoxicity against human HeLaS3 cells after 24 hrs by cell titer blue dye assay; format: functional, cell-based
In short: (§2)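 Tumor cells cultured in DMEM with 10% FBS, 37 °C, 5% CO2, kept at 10^5–10^6 cells/mL. About 60 000 cells mixed with 2-fold serial peptide dilutions (final 0.1–100 μM) in DMEM with 2% FBS for 30 min at 37 °C. About 10 000 treated cells per well then got Cell Titer Blue; fluorescence (ex 530, em 590 nm) read 4 and 24 h after dye addition. Viability relative to medium-only controls; triplicate.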

[9] = Toxicity in human erythrocytes assessed as induction of hemolysis at 100 uM incubated for 30 mins by microplate reader assay; format: cell-based, Erythrocyte; conditions: read-out: Activity
In short: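 Fresh human blood erythrocytes, PBS-washed, were incubated as a 4% (v/v) final suspension with peptide (0.1–400 μM final) for 30 min at 37 °C with gentle agitation. After centrifugation, hemoglobin in the supernatant was read at A540. Percent hemolysis was calculated against 1% Triton X-100 (positive) and untreated cells; triplicate.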

[10] = Toxicity in human erythrocytes assessed as induction of hemolysis up to 400 uM incubated for 30 mins by microplate reader assay; format: cell-based, Erythrocyte; conditions: read-out: Activity
In short: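 Fresh human blood collected in EDTA; erythrocytes washed three times in PBS. Mixed 1:1 with 2-fold serial peptide dilutions to final 4% (v/v) cells and 0.1–400 μM peptide. Incubated 30 min at 37 °C with gentle agitation, then centrifuged; supernatant A540 measured. Percent hemolysis scaled between untreated cells and 1% Triton X-100; triplicate.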

[11] = Cytotoxicity against human HeLaS3 cells after 4 hrs by cell titer blue dye assay; format: functional, cell-based; conditions: HeLa S3, 4 h; in short: as §2
U-937 [12] = experiment: Cytotoxicity against human U937 cells after 4 hrs by cell titer blue dye assay; format: functional, cell-based; conditions: for IC50: U-937, 4 h; in short: as §2
[13] = Half life in human serum at 1 mM incubated for 24 hrs by LC-MS analysis; format: ADME, cell-free
In short: (§3)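 Human serum combined with equal volume of 1 mM aqueous peptide stock, incubated 24 h at 37 °C with gentle swirling. Aliquots taken at 0, 1, 5, 10, 30, 120, 360 and 1440 min, quenched with 15% trichloroacetic acid for 30 min at 4 °C, and centrifuged to remove serum proteins. Remaining peptide followed by LC-MS.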

U-937 [14] = experiment: Cytotoxicity against human U937 cells after 24 hrs by cell titer blue dye assay; format: functional, cell-based; in short: as §2
THP-1 [15] = experiment: Cytotoxicity against human THP1 cells after 4 hrs by cell titer blue dye assay; format: functional, cell-based; conditions: for IC50: THP-1, 4 h; in short: as §2
[16] = Cytotoxicity against human 1BR3G cells after 4 hrs by cell titer blue dye assay; format: cell-based
In short: (§4)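 1BR3G fibroblasts grown in DMEM/10% FBS, seeded 5000 cells/well, incubated 24 h at 37 °C, then medium swapped for 2% FBS medium with 2-fold peptide dilutions (0.1–100 μM final). After 30 min, Cell Titer Blue dye was added; fluorescence (ex 530/em 590 nm) read 4 and 24 h later. Viability relative to untreated medium controls; triplicate.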

THP-1 [17] = experiment: Cytotoxicity against human THP1 cells after 24 hrs by cell titer blue dye assay; format: functional, cell-based; in short: as §2
HL-60 [18] = experiment: Cytotoxicity against human HL60 cells after 24 hrs by cell titer blue dye assay; format: functional, cell-based
In short: (§5)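 Suspension cells (~60 000) were mixed with 2-fold peptide dilutions (0.1–100 μM final) in DMEM/2% FBS, 30 min at 37 °C, 5% CO2. ~10 000 cells per well then received Cell Titer Blue. Resorufin fluorescence (ex 530/em 590 nm) was read at 4 and 24 h; viability relative to medium-only controls; triplicate.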

HL-60 [19] = experiment: Cytotoxicity against human HL60 cells after 4 hrs by cell titer blue dye assay; format: functional, cell-based; in short: as §5
Jurkat E6.1 [20] = experiment: Cytotoxicity against human Jurkat E6-1 cells after 4 hrs by cell titer blue dye assay; format: functional, cell-based; in short: as §5
Jurkat E6.1 [21] = experiment: Cytotoxicity against human Jurkat E6-1 cells after 24 hrs by cell titer blue dye assay; format: functional, cell-based; in short: as §5
[22] = Cytotoxicity against human 1BR3G cells after 24 hrs by cell titer blue dye assay; format: cell-based; in short: as §4
[23] = Cytotoxicity against human 1BR3G cells assessed as reduction of cell viability at 100 uM after 4 hrs by cell titer blue dye assay; format: cell-based
In short: (§6)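 1BR3G human fibroblasts grown in DMEM with 10% FBS at 37 °C, 5% CO2; 5000 cells/well seeded for 24 h, then medium swapped for DMEM with 2% FBS holding 2-fold serial peptide dilutions (final 0.1–100 μM). After 30 min, Cell Titer Blue added; fluorescence (ex 530, em 590 nm) read 4 and 24 h after dye addition. Viability relative to 2% FBS medium-only controls; triplicate.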

[24] = Cytotoxicity against human 1BR3G cells assessed as reduction of cell viability at 100 uM after 24 hrs by cell titer blue dye assay; format: cell-based; in short: as §6
[25] = Drug degradation in human serum at 1 mM after 24 hrs by LC-MS analysis; format: ADME, cell-free; conditions: read-out: Drug degradation; in short: as §3
[26] = Metabolic stability in human serum assessed as compound remaining at 1 mM after 24 hrs by LC-MS analysis; format: ADME, cell-free; conditions: read-out: Stability; in short: as §3

Compound | MIC (Acinetobacter baumannii) [µM] | MIC (Enterococcus faecalis [1]) [µM] | MIC (Escherichia coli [2]) [µM] | MIC (Streptococcus pyogenes) [µM] | MIC (Pseudomonas aeruginosa [3]) [µM] | MIC (Klebsiella pneumoniae) [µM] | MIC (Enterococcus faecalis [4]) [µM] | MIC (Pseudomonas aeruginosa [5]) [µM] | MIC (Escherichia coli [6]) [µM] | MIC (Staphylococcus aureus [7]) [µM] | MIC (Staphylococcus aureus [8]) [µM] | Activity (HeLa S3) | hemolysis at 0.5 h [10] [%] | IC50 [11] [µM] | IC50 (U-937 [12]) [µM] | half-life at 1000 µM [13] [h] | Activity (U-937 [14]) | IC50 (THP-1 [15]) [µM] | Activity (THP-1 [17]) | Activity (HL-60 [18]) | further results
GENTAMICIN | 17 | 34 | 34 | 17 | 2.1 | 4.2 | 17 | 17 | 1 | 0.5 | 0.5 | – | – | – | – | – | – | – | – | – | –
CC[C@H](C)[C@H](NC(=O)[C@H](CCCCN)NC(=O)[C@H](CCCCN)NC(=O)[C@H](CC(C)C)NC(=O)[C@H](CCCNC(=N)N)NC(=O)[C@H](CCCCN)NC(=O)[C@H](CCCCN)NC(=O)[C@@H](NC(=O)[C@H](CO)NC(=O)[C@H](CCCCN)NC(=O)[C@H](CCCCN)NC(=O)[C@@H](NC(=O)[C@H](CCCCN)NC(=O)[C@H](CCCCN)NC(=O)[C@H](Cc1ccccc1)NC(=O)[C@H](Cc1ccccc1)NC(=O)[C@H](CCCCN)NC(=O)[C@H](CCCCN)NC(=O)[C@H](Cc1ccccc1)NC(=O)[C@H](CCCNC(=N)N)NC(=O)[C@@H](N)CCCCN)C(C)C)C(C)C)C(=O)N[C@@H](Cc1ccccc1)C(=O)N[C@@H](CCCCN)C(=O)N[C@@H](CCCCN)C(=O)N1CCC[C@H]1C(=O)N[C@@H](CCSC)C(=O)N[C@H](C(=O)N[C@H](C(=O)NCC(=O)N[C@H](C(=O)N[C@H](C(=O)N[C@H](C(=O)N1CCC[C@H]1C(=O)N[C@@H](Cc1ccccc1)C(N)=O)[C@@H](C)CC)[C@H](C)O)C(C)C)[C@@H](C)CC)C(C)C | 3.8 (≈ 15.8 µg/mL) | 31 (≈ 129 µg/mL) | 3.8 (≈ 15.8 µg/mL) | 3.8 (≈ 15.8 µg/mL) | 0.24 (≈ 0.996 µg/mL) | 1.9 (≈ 7.89 µg/mL) | 7.7 (≈ 32 µg/mL) | 3.8 (≈ 15.8 µg/mL) | 0.06 (≈ 0.249 µg/mL) | 7.7 (≈ 32 µg/mL) | 7.7 (≈ 32 µg/mL) | Active | 33 | < 1 | < 1 | 1.18 | Active | 1.56 | Active | Active | hemolysis at 0.5 h, 100 µM [9]: 7%; IC50 [16]: 6.25 µM; IC50 (HL-60 [19]; HL-60, 4 h): > 12.5 µM; IC50 (Jurkat E6.1 [20]; Jurkat E6.1, 4 h): > 12.5 µM; Activity (Jurkat E6.1 [21]): Active; Activity [22]: Toxic
CC(C)[C@H](NC(=O)[C@H](CO)NC(=O)[C@H](CCCCN)NC(=O)[C@H](CCCCN)NC(=O)[C@@H](NC(=O)[C@H](CCCCN)NC(=O)[C@H](CCCCN)NC(=O)[C@H](Cc1ccccc1)NC(=O)[C@H](Cc1ccccc1)NC(=O)[C@H](CCCCN)NC(=O)[C@H](CCCCN)NC(=O)[C@H](Cc1ccccc1)NC(=O)[C@H](CCCNC(=N)N)NC(=O)[C@@H](N)CCCCN)C(C)C)C(N)=O (H-KRFKKFFKKVKKSV-NH2) | 71 (≈ 128 µg/mL) | 71 (≈ 128 µg/mL) | 71 (≈ 128 µg/mL) | 36 (≈ 64.7 µg/mL) | 71 (≈ 128 µg/mL) | 71 (≈ 128 µg/mL) | 71 (≈ 128 µg/mL) | 71 (≈ 128 µg/mL) | 71 (≈ 128 µg/mL) | 71 (≈ 128 µg/mL) | 71 (≈ 128 µg/mL) | Active | 7 | > 10 | – | 0.35 | inactive | – | inactive | inactive | Activity (U-937 [12]): inactive; Activity (THP-1 [15]): inactive; Activity [23]: 20%; Activity [24]: Non-toxic; Activity (HL-60 [19]): inactive; metabolised at 24 h, 1000 µM [25]: 100%; Activity (Jurkat E6.1 [20]): inactive; Activity (Jurkat E6.1 [21]): inactive
CC[C@H](C)[C@H](NC(=O)[C@H](CCCCN)NC(=O)[C@H](CCCCN)NC(=O)[C@H](CC(C)C)NC(=O)[C@H](CCCNC(=N)N)NC(=O)[C@H](CCCCN)NC(=O)[C@@H](N)CCCCN)C(=O)N[C@@H](Cc1ccccc1)C(=O)N[C@@H](CCCCN)C(=O)N[C@@H](CCCCN)C(=O)N1CCC[C@H]1C(=O)N[C@@H](CCSC)C(=O)N[C@H](C(=O)N[C@H](C(=O)NCC(=O)N[C@H](C(=O)N[C@H](C(=O)N[C@H](C(=O)N1CCC[C@H]1C(=O)N[C@@H](Cc1ccccc1)C(N)=O)[C@@H](C)CC)[C@H](C)O)C(C)C)[C@@H](C)CC)C(C)C | 1.7 (≈ 4.03 µg/mL) | 54 (≈ 128 µg/mL) | 3.4 (≈ 8.06 µg/mL) | 3.4 (≈ 8.06 µg/mL) | 27 (≈ 64 µg/mL) | 3.4 (≈ 8.06 µg/mL) | 54 (≈ 128 µg/mL) | 27 (≈ 64 µg/mL) | 0.11 (≈ 0.261 µg/mL) | 54 (≈ 128 µg/mL) | 54 (≈ 128 µg/mL) | Active | 7 | 1 | 6.25 | 12.8 | Active | 25 | Active | – | remaining at 24 h, 1000 µM [26]: 10%; Activity [23]: 20%; Activity [24]: Non-toxic
